Test results taken from ChEMBL document CHEMBL1145113, “Synthesis and crystal structures of substituted benzenes and benzoquinones as tissue factor VIIa inhibitors” (J Med Chem, 2003).

Columns and labels:
[1] = molecular target: Coagulation factor X (Homo sapiens, UniProt P00742); test: Inhibitory activity against coagulation factor X was determined
Summary of the method: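 Human factor Xa at 0.3 nM with 0.15 mM S-2765 in 50 mM Tris-HCl pH 8.0, 100 mM NaCl, 0.1% BSA. A405 background was read immediately, then hydrolysis rate (p-nitroaniline release at 405 nm) after 60 min at room temperature. Seven concentrations in duplicate; % inhibition vs control; IC50 by four-parameter logistic fit.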

[2] = molecular target: T1, Coagulation factor VII (Homo sapiens, UniProt P08709); test: Inhibitory activity against coagulation factor VII was determined
T1 sequence (P08709 whole entry): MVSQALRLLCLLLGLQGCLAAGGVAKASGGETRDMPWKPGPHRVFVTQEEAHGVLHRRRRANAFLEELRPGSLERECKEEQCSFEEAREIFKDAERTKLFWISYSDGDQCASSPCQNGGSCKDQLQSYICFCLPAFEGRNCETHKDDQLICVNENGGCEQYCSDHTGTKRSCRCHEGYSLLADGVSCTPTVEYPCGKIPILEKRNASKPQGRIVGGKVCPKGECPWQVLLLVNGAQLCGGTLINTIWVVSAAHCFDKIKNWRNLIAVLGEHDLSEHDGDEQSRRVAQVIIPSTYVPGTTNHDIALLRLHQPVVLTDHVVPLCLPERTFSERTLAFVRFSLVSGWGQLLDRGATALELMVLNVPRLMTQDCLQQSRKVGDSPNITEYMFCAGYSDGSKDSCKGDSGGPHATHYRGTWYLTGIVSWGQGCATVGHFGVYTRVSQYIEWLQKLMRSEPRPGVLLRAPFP

[3] = system: Thrombin (Homo sapiens); test: Inhibitory activity against thrombin was determined at a concentration of 30 uM

Chain of Coagulation factor X (P00742 41-179 limits assumed): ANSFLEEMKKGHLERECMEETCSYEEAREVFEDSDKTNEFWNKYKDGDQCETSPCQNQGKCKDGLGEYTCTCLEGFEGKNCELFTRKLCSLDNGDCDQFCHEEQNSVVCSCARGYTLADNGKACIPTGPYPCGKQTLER
Chain of Coagulation factor X (P00742 235-488 limits assumed): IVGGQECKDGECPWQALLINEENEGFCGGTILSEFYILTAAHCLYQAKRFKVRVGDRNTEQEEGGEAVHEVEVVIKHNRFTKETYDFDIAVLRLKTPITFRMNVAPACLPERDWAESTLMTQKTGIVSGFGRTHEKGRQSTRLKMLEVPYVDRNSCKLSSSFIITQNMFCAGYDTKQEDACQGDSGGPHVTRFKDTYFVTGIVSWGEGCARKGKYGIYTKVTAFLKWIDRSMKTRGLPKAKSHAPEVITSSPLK

SMILES	IC50 [1]	IC50 [2]	inhibition [3]
N=C(N)c1cccc(CNC(=O)Cc2c(F)ccc(NS(=O)(=O)Cc3ccccc3)c2F)c1	–	> 30 µM	–
O=C(NCC1CCNCC1)c1cc(NS(=O)(=O)Cc2ccccc2)ccc1Sc1ccccc1	–	> 30 µM	–
O=C(Cc1c(F)ccc(NS(=O)(=O)Cc2ccccc2)c1F)NCc1ccncc1	–	> 30 µM	–
N=C(N)c1ccc(CNC(=O)Cc2c(-c3cccc(N)c3)ccc(NCc3ccccc3)c2F)cc1	–	0.5 µM	–
O=C(Cc1c(F)ccc(NS(=O)(=O)Cc2ccccc2)c1F)NCCCn1ccnc1	> 30 µM	> 30 µM	–
CN(C)c1ccc(CNC(=O)c2cc(NS(=O)(=O)Cc3ccccc3)ccc2Sc2ccccc2)cc1	> 30 µM	> 30 µM	–
CC(C)Nc1ccc(-c2cccc(N)c2)c(CC(=O)NCc2ccc(C(=N)N)cc2)c1F	> 30 µM	–	–
O=C(NCc1ccncc1)c1cc(NS(=O)(=O)Cc2ccccc2)ccc1Sc1ccccc1	> 30 µM	> 30 µM	–
N=C(N)NCCCCCNC(=O)Cc1c(F)ccc(NS(=O)(=O)Cc2ccccc2)c1F	> 30 µM	> 30 µM	–
COc1c(NC(C)C)ccc(-c2ccccc2)c1CC(=O)NCc1ccc(C(=N)N)cc1	> 30 µM	–	–
CN(C)c1ccc(CNC(=O)Cc2c(F)ccc(NS(=O)(=O)Cc3ccccc3)c2F)cc1	–	> 30 µM	–

The remaining lines, values ahead:

IC50 [1]	IC50 [2]	inhibition [3]	SMILES
> 30 µM	2.5 µM	–	CC(C)Nc1ccc(-c2ccccc2)c(CC(=O)NCc2ccc(C(=N)N)cc2)c1O
> 30 µM	> 30 µM	22%	N=C(N)c1ccc(CNC(=O)c2cc(NS(=O)(=O)Cc3ccccc3)ccc2Sc2ccccc2)cc1
> 30 µM	–	–	N=C(N)c1ccc(CNC(=O)Cc2c(-c3ccccc3)ccc(NCCc3ccccc3)c2O)cc1
> 30 µM	> 30 µM	–	O=C(Cc1c(F)ccc(NS(=O)(=O)Cc2ccccc2)c1F)NCC1CCNCC1
> 30 µM	–	–	N=C(N)c1ccc(CNC(=O)Cc2c(-c3ccccc3)ccc(NCCc3ccccc3)c2F)cc1
> 30 µM	–	–	N=C(N)c1ccc(CNC(=O)Cc2c(F)ccc(NCCc3ccccc3)c2F)cc1
> 30 µM	> 30 µM	–	N=C(N)c1ccc(CNC(=O)Cc2c(F)ccc(NS(=O)(=O)Cc3ccccc3)c2F)cc1
